Data published in ChEMBL document CHEMBL4813946, “Discovery of novel 4-azaaryl-N-phenylpyrimidin-2-amine derivatives as potent and selective FLT3 inhibitors for acute myeloid leukaemia with FLT3 mutations” (Eur J Med Chem, 2021).
pKi: −log10 of the molar value. Calls of active or inactive are those of the source. The calls are words filed in the database; no cut-off is given here.

Columns and labels:
[1] = target: Cyclin-dependent kinase 1/cyclin B1 (Homo sapiens, UniProt P06493); assay: Inhibition of CDK1/cyclin B (unknown origin) using histone 1 protein substrate incubated for 120 mins measured after 40 mins incubation under dark by ADP-glo based luminescence assay; format: protein-complex assay
Chain of Cyclin-dependent kinase 1/cyclin B1 (P06493 whole entry): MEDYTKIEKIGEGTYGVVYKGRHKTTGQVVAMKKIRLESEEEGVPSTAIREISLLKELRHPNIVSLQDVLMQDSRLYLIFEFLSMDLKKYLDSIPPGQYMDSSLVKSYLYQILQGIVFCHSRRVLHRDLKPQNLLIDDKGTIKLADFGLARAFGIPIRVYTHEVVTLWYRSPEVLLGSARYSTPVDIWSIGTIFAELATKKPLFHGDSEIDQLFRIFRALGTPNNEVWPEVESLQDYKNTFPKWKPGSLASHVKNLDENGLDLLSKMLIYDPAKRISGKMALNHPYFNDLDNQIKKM
Chain of Cyclin-dependent kinase 1/cyclin B1 (P14635 whole entry, further chain): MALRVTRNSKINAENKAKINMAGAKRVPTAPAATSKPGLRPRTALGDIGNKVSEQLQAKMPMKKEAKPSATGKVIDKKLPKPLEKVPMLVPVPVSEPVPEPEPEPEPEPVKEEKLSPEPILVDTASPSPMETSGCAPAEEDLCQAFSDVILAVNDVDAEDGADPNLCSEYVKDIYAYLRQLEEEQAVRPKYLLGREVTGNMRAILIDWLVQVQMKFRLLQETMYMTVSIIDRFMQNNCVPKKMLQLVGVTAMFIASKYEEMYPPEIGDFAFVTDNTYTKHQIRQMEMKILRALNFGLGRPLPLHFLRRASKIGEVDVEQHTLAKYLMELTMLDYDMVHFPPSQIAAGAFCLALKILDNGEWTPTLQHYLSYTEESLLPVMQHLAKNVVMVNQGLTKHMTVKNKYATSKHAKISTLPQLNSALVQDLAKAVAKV
Method in brief: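 In-house ADP-Glo assay with 2 mM DMSO stocks. Kinases were CDK1/cyclin B at 1 nM, CDK2/cyclin E1 at 10 nM and CDK7/cyclin H/MAT1 at 40 nM. Substrate was histone 1 for CDK1 and CDK2, and a RNA pol II CTD peptide for CDK7. Compound at 8–10 concentrations, 1:3 serial, final DMSO 0.5%. Reactions ran 60–120 min at room temperature, then ADP-Glo reagent 40 min in the dark, then detection reagent 40 min, read by luminescence. Ki was derived from IC50 by Cheng-Prusoff.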

MV4-11 [2] = assay: Induction of apoptosis in human MV4-11 cells assessed as late apoptotic cells at 10 x GI50 concentration incubated for 24 hrs by annexin V-FITC and propidium iodide staining based flow cytometry (reference value: 12.45 %); format: functional
MV4-11 [3] = assay: Induction of apoptosis in human MV4-11 cells assessed as viable cells at 10 x GI50 concentration incubated for 24 hrs by annexin V-FITC and propidium iodide staining based flow cytometry (reference value: 84.68 %); format: functional
MV4-11 [4] = assay: Induction of apoptosis in human MV4-11 cells assessed as necrotic cells at 1 x GI50 concentration incubated for 48 hrs by annexin V-FITC and propidium iodide staining based flow cytometry (reference value: 0.45 %); format: functional
[5] = target: Receptor-type tyrosine-protein kinase FLT3 (Homo sapiens) (UniProt P36888); assay: Inhibition of FLT3-mediated signalling pathway in human MV4-11 cells assessed as inhibition of ERK phosphorylation upto 20 x GI50 concentration incubated for 6 hrs by western blot analysis; format: cell-based
Chain of Receptor-type tyrosine-protein kinase FLT3 (Homo sapiens) (P36888 whole entry): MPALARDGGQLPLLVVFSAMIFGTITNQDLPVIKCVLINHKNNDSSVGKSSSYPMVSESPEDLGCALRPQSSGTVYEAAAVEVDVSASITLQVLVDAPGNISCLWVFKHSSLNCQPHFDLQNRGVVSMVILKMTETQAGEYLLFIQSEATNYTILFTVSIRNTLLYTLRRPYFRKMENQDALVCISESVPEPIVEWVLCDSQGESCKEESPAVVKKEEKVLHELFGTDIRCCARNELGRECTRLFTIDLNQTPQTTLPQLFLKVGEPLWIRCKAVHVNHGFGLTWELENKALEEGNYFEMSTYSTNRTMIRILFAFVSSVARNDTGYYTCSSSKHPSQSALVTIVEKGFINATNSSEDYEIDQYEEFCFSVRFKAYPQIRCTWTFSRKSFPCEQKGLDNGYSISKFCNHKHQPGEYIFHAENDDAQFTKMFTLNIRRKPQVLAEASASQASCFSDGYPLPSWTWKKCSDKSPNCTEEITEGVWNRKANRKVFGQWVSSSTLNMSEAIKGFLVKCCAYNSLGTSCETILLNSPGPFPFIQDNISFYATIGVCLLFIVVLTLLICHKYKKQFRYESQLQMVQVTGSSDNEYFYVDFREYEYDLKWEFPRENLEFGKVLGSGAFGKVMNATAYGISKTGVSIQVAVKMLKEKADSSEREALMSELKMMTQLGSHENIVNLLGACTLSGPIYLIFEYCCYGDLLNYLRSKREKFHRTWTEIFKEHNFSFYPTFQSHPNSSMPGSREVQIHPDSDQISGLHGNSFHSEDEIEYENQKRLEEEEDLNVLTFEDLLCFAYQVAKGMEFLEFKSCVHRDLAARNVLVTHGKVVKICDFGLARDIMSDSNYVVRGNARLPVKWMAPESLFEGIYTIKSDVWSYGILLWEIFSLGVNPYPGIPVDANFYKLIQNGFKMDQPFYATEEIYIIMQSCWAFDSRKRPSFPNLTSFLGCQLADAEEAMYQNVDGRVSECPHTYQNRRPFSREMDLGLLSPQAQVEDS
Method in brief: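 Cells lysed in phosphate lysis buffer with protease inhibitors and protein quantified. Western blots probed phospho and total STAT5, AKT, ERK, S6RP and eIF4E, plus full-length and cleaved PARP and caspase-3, with β-actin as loading control. At least two independent experiments.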

U-937 = assay: Induction of apoptosis in human U937 cells assessed as necrotic cells at 5 x GI50 concentration incubated for 48 hrs by annexin V-FITC staining based flow cytometry (reference value: 1.16 %); format: functional

With `CC(=O)N1CCN(c2ccc(Nc3nccc(-c4cn(C)c5ncccc45)n3)cc2)CC1` the pKi [1] was < 5.30, the Activity (MV4-11 [2]) was 20.33% and the Activity (MV4-11 [3]) was 75%. For the same compound, the Activity (MV4-11 [4]) was 0.8%, the inhibition [5] was “Active” and the Activity (U-937) was 1.19%.
